Each structure is given as a SMILES string. Positions count from the first letter of the chain named. The source made the active and inactive calls. The calls are words filed in the database; no cut-off is given here.

Assay [1] addresses T1, Monoglyceride lipase (Homo sapiens) (UniProt Q99685).
T1 sequence (whole entry): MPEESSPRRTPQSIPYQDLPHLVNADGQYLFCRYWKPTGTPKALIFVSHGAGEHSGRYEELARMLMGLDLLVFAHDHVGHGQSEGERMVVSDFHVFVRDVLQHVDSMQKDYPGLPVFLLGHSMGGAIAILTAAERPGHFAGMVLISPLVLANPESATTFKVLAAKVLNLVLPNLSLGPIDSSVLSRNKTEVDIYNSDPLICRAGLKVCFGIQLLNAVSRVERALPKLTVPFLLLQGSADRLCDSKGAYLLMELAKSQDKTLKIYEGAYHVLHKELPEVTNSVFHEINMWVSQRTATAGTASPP
Description: Inhibition of human MGL activity using [3H]2-oleoylglycerol substrate at 10 nM measured upto 1 hr by high dilution reversibility assay. A digest of the protocol:
(§1)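 Recombinant human MGL preincubated with inhibitor at 30, 10 or 3 μM, then diluted 300-fold before substrate addition, giving 100, 33.3 and 10 nM during the activity read. Activity was followed up to 1 h postdilution and compared with a DMSO-preincubated control.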

The target in assay [2] is T1, Monoglyceride lipase (Homo sapiens). Description: Inhibition of human MGL activity using [3H]2-oleoylglycerol substrate at 10 uM by liquid scintillation counting. An outline of the steps:
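Single-point screen on recombinant human MGL at 10 μM, with a parallel screen at 100 μM.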

Assay [3] has as its target Monoglyceride lipase (Homo sapiens, UniProt Q99685, C208A). Description: Inhibition of human MGL C208A mutant using [3H]2-oleoylglycerol substrate.
Assay [4] relates to T2, Monoglyceride lipase (Homo sapiens), Q99685 [C208A,C242A].
T2 sequence (whole entry): T1 sequence (whole entry) with C208A, C242A
The assay can be described thus: Inhibition of human MGL C208A/C242A double mutant using [3H]2-oleoylglycerol substrate.

The target of assay [5] is T1, Monoglyceride lipase (Homo sapiens). Description: Inhibition of human MGL activity using [3H]2-oleoylglycerol substrate at 100 nM measured upto 1 hr by high dilution reversibility assay. An outline of the steps: as §1
Assay [6] deals with Monoglyceride lipase (Homo sapiens, UniProt Q99685, C242A). Description: Inhibition of human MGL C242A mutant using [3H]2-oleoylglycerol substrate.
Assay [7] concerns the target T3, Fatty-acid amide hydrolase 1 (Homo sapiens, UniProt O00519).
T3 sequence (O00519 whole entry): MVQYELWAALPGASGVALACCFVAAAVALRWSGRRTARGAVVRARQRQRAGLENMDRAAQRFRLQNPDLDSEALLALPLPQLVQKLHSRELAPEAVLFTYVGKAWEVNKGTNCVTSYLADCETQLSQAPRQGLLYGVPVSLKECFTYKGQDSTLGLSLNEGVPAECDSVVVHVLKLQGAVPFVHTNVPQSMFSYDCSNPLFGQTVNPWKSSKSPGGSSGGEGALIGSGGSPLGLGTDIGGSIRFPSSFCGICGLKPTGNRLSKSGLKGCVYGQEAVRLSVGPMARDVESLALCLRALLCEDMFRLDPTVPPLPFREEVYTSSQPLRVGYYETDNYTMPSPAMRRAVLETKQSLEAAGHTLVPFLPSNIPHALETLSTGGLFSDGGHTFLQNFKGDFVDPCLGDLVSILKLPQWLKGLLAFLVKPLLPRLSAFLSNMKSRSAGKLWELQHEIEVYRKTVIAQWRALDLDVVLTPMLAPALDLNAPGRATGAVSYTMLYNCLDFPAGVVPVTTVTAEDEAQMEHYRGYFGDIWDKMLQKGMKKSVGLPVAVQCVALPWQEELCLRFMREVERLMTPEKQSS
Description: Inhibition of human recombinant FAAH-maltose binding protein.

Assay [8] concerns the target T4, Monoglyceride lipase (Homo sapiens, UniProt Q99685).
T4 sequence (Q99685 whole entry): T1 sequence (whole entry)
The assay can be described thus: Inhibition of human MGL activity using [3H]2-oleoylglycerol substrate by liquid scintillation counting. A digest of the protocol:
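Recombinant human MGL was used, and inhibition was expressed as pIC50.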

For assay [9], the target named is T1, Monoglyceride lipase (Homo sapiens). The assay can be described thus: Inhibition of human MGL activity using [3H]2-oleoylglycerol substrate assessed as reversible enzyme activity in presence of 1,4-dithio-DL-threitol. A digest of the protocol: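 Recombinant human MGL incubated with inhibitor to allow disulfide bond formation. DTT (10^-2 M) was then added before substrate addition and the MGL activity read.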

Assay [10] addresses T5, Aldehyde dehydrogenase, mitochondrial (Rattus norvegicus, UniProt P11884).
T5 sequence (P11884 whole entry): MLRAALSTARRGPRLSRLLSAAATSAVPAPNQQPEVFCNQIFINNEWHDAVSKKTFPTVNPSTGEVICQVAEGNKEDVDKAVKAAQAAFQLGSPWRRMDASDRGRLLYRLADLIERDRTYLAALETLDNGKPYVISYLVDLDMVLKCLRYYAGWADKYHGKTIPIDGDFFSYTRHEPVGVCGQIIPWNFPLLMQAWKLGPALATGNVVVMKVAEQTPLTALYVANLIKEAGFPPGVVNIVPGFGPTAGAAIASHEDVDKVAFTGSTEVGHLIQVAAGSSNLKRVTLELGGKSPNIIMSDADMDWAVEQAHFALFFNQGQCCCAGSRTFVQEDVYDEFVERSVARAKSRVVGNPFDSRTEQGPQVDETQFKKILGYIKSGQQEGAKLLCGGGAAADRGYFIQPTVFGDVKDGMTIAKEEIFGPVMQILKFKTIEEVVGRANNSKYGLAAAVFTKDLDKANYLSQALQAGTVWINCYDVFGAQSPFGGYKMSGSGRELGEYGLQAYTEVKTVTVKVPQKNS
Description: Inhibition of recombinant rat ALDH activity in liver mitochondria.

Assay [11] concerns the target T1, Monoglyceride lipase (Homo sapiens). Description: Inhibition of human MGL activity using [3H]2-oleoylglycerol substrate at 33.3 nM measured upto 1 hr by high dilution reversibility assay. An outline of the steps: as §1

Sequence of Monoglyceride lipase (Homo sapiens, UniProt Q99685, C242A) (Q99685 whole entry C242A): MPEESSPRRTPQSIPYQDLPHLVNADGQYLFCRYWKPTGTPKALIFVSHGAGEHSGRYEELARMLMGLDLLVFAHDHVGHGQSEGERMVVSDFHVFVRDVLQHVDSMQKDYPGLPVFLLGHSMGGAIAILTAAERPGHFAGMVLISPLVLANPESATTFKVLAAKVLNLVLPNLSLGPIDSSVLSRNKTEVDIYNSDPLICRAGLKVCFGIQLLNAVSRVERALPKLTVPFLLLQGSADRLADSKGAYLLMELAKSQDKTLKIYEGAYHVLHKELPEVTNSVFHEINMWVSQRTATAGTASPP
Sequence of Monoglyceride lipase (Homo sapiens, UniProt Q99685, C208A) (Q99685 whole entry C208A): as the sequence (Q99685 whole entry C242A) above, with C208A, A242C counted along it

One may read the inhibition as the share of the control response that was lost under treatment. One may read the IC50 as the concentration needed to halve the response being measured. Consider `CN1CCN(C(=S)SSC(=S)N2CCN(C)CC2)CC1`, for which the outcome in assay [1], in assay [5], in [9] and in [11] was Active. This compound registered an inhibition in assay [2] of more than 50%. The IC50 against Monoglyceride lipase [3] is 8.32 µM; at Monoglyceride lipase [6], 0.302 µM; in assay [7], 200 µM; on Monoglyceride lipase [8], 0.11 µM; in assay [10] it was 15.8 µM. Moreover, the result in [4] was inactive.

(Values after ChEMBL document CHEMBL1154683, “Bis(dialkylaminethiocarbonyl)disulfides as potent and selective monoglyceride lipase inhibitors” (J Med Chem, 2009).)
